Source: ChEMBL document CHEMBL1667774, “Synthesis and evaluation of a class of new coumarin triazole derivatives as potential antimicrobial agents” (2011)
Values after ≈ are worked out from the molar mass of the structure shown.

Legend:
Staphylococcus aureus [1] = experiment: Antimicrobial activity against Staphylococcus aureus ATCC 25923 by twofold broth dilution method; format: functional
Method in brief: (§1)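 Two-fold broth dilution in 96-well micro-test plates, following NCCLS recommendations. Enoxacin and Chloromycin served as positive controls for bacteria, and Fluconazole for fungi. The read-out is the MIC in µg/mL.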

Staphylococcus aureus [2] = experiment: Antimicrobial activity against methicillin-resistant Staphylococcus aureus N 315 by twofold broth dilution method; format: functional
Method in brief: (§2)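 Antibacterial MIC, determined by two-fold serial broth dilution following the NCCLS-recommended method. Clinical antimicrobial drugs were run alongside as positive controls.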

Bacillus subtilis = experiment: Antimicrobial activity against Bacillus subtilis ATCC 6633 by twofold broth dilution method; format: functional; method in brief: as §1
Micrococcus luteus = experiment: Antimicrobial activity against Micrococcus luteus ATCC 4698 by twofold broth dilution method; format: functional; method in brief: as §1
Escherichia coli = experiment: Antimicrobial activity against Escherichia coli ATCC 25922 by twofold broth dilution method; format: functional; method in brief: as §1
Proteus vulgaris = experiment: Antimicrobial activity against Proteus vulgaris ATCC 6896 by twofold broth dilution method; format: functional; method in brief: as §1
Salmonella typhi = experiment: Antimicrobial activity against Salmonella typhi ATCC 9484 by twofold broth dilution method; format: functional, Salmonella enterica subsp. enterica serovar Typhi; conditions: Salmonella enterica; method in brief: as §2
Shigella dysenteriae = experiment: Antimicrobial activity against Shigella dysenteriae ATCC 49550 by twofold broth dilution method; format: functional; method in brief: as §2
Candida albicans = experiment: Antifungal activity against Candida albicans ATCC 76615 by twofold broth dilution method; format: functional; method in brief: as §1
Saccharomyces cerevisiae = experiment: Antifungal activity against Saccharomyces cerevisiae ATCC 9763 by twofold broth dilution method; format: functional; method in brief: as §1
Aspergillus fumigatus = experiment: Antifungal activity against Aspergillus fumigatus ATCC 96918 by twofold broth dilution method; format: functional; method in brief: as §1

Compound	MIC (Staphylococcus aureus [1]) [µg/mL]	MIC (Staphylococcus aureus [2]) [µg/mL]	MIC (Bacillus subtilis) [µg/mL]	MIC (Micrococcus luteus) [µg/mL]	MIC (Escherichia coli) [µg/mL]	MIC (Proteus vulgaris) [µg/mL]	MIC (Salmonella typhi) [µg/mL]	MIC (Shigella dysenteriae) [µg/mL]	MIC (Candida albicans) [µg/mL]	MIC (Saccharomyces cerevisiae) [µg/mL]	MIC (Aspergillus fumigatus) [µg/mL]
Cc1cc(=O)oc2cc(OCCCCCCBr)cc(OCCCCCCBr)c12	256 (≈ 494 µM)	512 (≈ 988 µM)	128 (≈ 247 µM)	128 (≈ 247 µM)	512 (≈ 988 µM)	512 (≈ 988 µM)	512 (≈ 988 µM)	512 (≈ 988 µM)	128 (≈ 247 µM)	128 (≈ 247 µM)	128 (≈ 247 µM)
Cc1cc(=O)oc2cc(OCCCCBr)ccc12	128 (≈ 411 µM)	256 (≈ 823 µM)	128 (≈ 411 µM)	128 (≈ 411 µM)	256 (≈ 823 µM)	256 (≈ 823 µM)	256 (≈ 823 µM)	512 (≈ 1650 µM)	128 (≈ 411 µM)	256 (≈ 823 µM)	512 (≈ 1650 µM)
Cc1cc(=O)oc2cc(OCCCCCBr)ccc12	128 (≈ 394 µM)	256 (≈ 787 µM)	128 (≈ 394 µM)	256 (≈ 787 µM)	512 (≈ 1570 µM)	512 (≈ 1570 µM)	512 (≈ 1570 µM)	256 (≈ 787 µM)	128 (≈ 394 µM)	512 (≈ 1570 µM)	256 (≈ 787 µM)
Cc1cc(=O)oc2cc(OCCCCCCBr)ccc12	64 (≈ 189 µM)	256 (≈ 755 µM)	128 (≈ 377 µM)	64 (≈ 189 µM)	512 (≈ 1510 µM)	256 (≈ 755 µM)	256 (≈ 755 µM)	512 (≈ 1510 µM)	256 (≈ 755 µM)	256 (≈ 755 µM)	512 (≈ 1510 µM)
Cc1cc(=O)oc2cc(OCc3ccc(CBr)cc3)ccc12	256 (≈ 713 µM)	512 (≈ 1430 µM)	256 (≈ 713 µM)	256 (≈ 713 µM)	512 (≈ 1430 µM)	512 (≈ 1430 µM)	512 (≈ 1430 µM)	512 (≈ 1430 µM)	256 (≈ 713 µM)	256 (≈ 713 µM)	256 (≈ 713 µM)
Cc1cc(=O)oc2cc(OCCCCBr)cc(OCCCCBr)c12	256 (≈ 554 µM)	512 (≈ 1110 µM)	128 (≈ 277 µM)	256 (≈ 554 µM)	512 (≈ 1110 µM)	256 (≈ 554 µM)	256 (≈ 554 µM)	256 (≈ 554 µM)	128 (≈ 277 µM)	256 (≈ 554 µM)	256 (≈ 554 µM)
Cc1cc(=O)oc2cc(OCCCCCBr)cc(OCCCCCBr)c12	128 (≈ 261 µM)	256 (≈ 522 µM)	128 (≈ 261 µM)	128 (≈ 261 µM)	512 (≈ 1040 µM)	256 (≈ 522 µM)	256 (≈ 522 µM)	256 (≈ 522 µM)	128 (≈ 261 µM)	256 (≈ 522 µM)	128 (≈ 261 µM)
Cc1cc(=O)oc2cc(OCc3ccc(CBr)cc3)cc(OCc3ccc(CBr)cc3)c12	256 (≈ 459 µM)	512 (≈ 917 µM)	128 (≈ 229 µM)	256 (≈ 459 µM)	512 (≈ 917 µM)	512 (≈ 917 µM)	256 (≈ 459 µM)	512 (≈ 917 µM)	256 (≈ 459 µM)	256 (≈ 459 µM)	256 (≈ 459 µM)
Cc1cc(=O)oc2cc(OCCCCn3cncn3)ccc12	2 (≈ 6.68 µM)	8 (≈ 26.7 µM)	2 (≈ 6.68 µM)	4 (≈ 13.4 µM)	8 (≈ 26.7 µM)	16 (≈ 53.5 µM)	16 (≈ 53.5 µM)	16 (≈ 53.5 µM)	2 (≈ 6.68 µM)	4 (≈ 13.4 µM)	16 (≈ 53.5 µM)
Cc1cc(=O)oc2cc(OCCCCCn3cncn3)ccc12	4 (≈ 12.8 µM)	16 (≈ 51.1 µM)	4 (≈ 12.8 µM)	8 (≈ 25.5 µM)	32 (≈ 102 µM)	32 (≈ 102 µM)	16 (≈ 51.1 µM)	32 (≈ 102 µM)	8 (≈ 25.5 µM)	16 (≈ 51.1 µM)	16 (≈ 51.1 µM)
Cc1cc(=O)oc2cc(OCCCCCCn3cncn3)ccc12	8 (≈ 24.4 µM)	16 (≈ 48.9 µM)	8 (≈ 24.4 µM)	8 (≈ 24.4 µM)	32 (≈ 97.7 µM)	32 (≈ 97.7 µM)	32 (≈ 97.7 µM)	32 (≈ 97.7 µM)	16 (≈ 48.9 µM)	32 (≈ 97.7 µM)	32 (≈ 97.7 µM)
Cc1cc(=O)oc2cc(OCc3ccc(Cn4cncn4)cc3)ccc12	32 (≈ 92.1 µM)	64 (≈ 184 µM)	32 (≈ 92.1 µM)	32 (≈ 92.1 µM)	64 (≈ 184 µM)	64 (≈ 184 µM)	64 (≈ 184 µM)	64 (≈ 184 µM)	32 (≈ 92.1 µM)	64 (≈ 184 µM)	64 (≈ 184 µM)
Cc1cc(=O)oc2cc(OCCCCn3cncn3)cc(OCCCCn3cncn3)c12	1 (≈ 2.28 µM)	2 (≈ 4.56 µM)	2 (≈ 4.56 µM)	1 (≈ 2.28 µM)	1 (≈ 2.28 µM)	2 (≈ 4.56 µM)	1 (≈ 2.28 µM)	1 (≈ 2.28 µM)	1 (≈ 2.28 µM)	2 (≈ 4.56 µM)	4 (≈ 9.12 µM)
Cc1cc(=O)oc2cc(OCCCCCn3cncn3)cc(OCCCCCn3cncn3)c12	2 (≈ 4.29 µM)	8 (≈ 17.1 µM)	4 (≈ 8.57 µM)	4 (≈ 8.57 µM)	8 (≈ 17.1 µM)	4 (≈ 8.57 µM)	4 (≈ 8.57 µM)	4 (≈ 8.57 µM)	2 (≈ 4.29 µM)	4 (≈ 8.57 µM)	32 (≈ 68.6 µM)
